ChEMBL document CHEMBL4000215, “A structure-guided optimization of pyrido[2,3-d]pyrimidin-7-ones as selective inhibitors of EGFRL858R/T790M mutant with improved pharmacokinetic properties” (Eur J Med Chem, 2017)

Legend:
[1] = target: Epidermal growth factor receptor (Homo sapiens, UniProt P00533); test: Inhibition of N-terminal 6His/TEV protease cleavage site-tagged wild type human EGFR using poly (Glu,Tyr) 4:1 as substrate after 1 hr by ELISA
NCI-H1975 = test: Antiproliferative activity against human NCI-H1975 cells harboring EGFR L858R/T790M double mutant after 72 hrs by SRB assay; format: functional, cell-based; conditions: NCI-H1975, 72 h
In short: (§1)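 Cells were cultured in RPMI 1640 with 10% FBS and 1% penicillin-streptomycin at 37 °C in 5% CO2, and their EGFR gene was sequenced before use. They were exposed to a range of compound concentrations for 72 h, and growth was read by sulforhodamine B staining. IC50 came from non-linear regression with a sigmoidal dose-response model.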

A-431 = test: Antiproliferative activity against human A431 cells harboring wild type EGFR after 72 hrs by SRB assay; format: cell-based; conditions: A-431, 72 h; in short: as §1
[2] = target: Epidermal growth factor receptor (Homo sapiens, UniProt P00533, L858R/T790M); test: Inhibition of N-terminal 6His/TEV protease cleavage site-tagged human EGFR L858R/T790M double mutant (696 to 1022 residues) using poly (Glu,Tyr) 4:1 as substrate after 1 hr by ELISA
[3] = AUC (0 to infinity) in Sprague-Dawley rat at 25 mg/kg administered via oral gavage by LC-MS/MS analysis; format: ADME, organism-based; set-up: dose 25 mg/kg, route oral, time infinity; conditions: in vivo
In short: (§2)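 Male Sprague-Dawley rats (180-300 g, n = 3 per route) were given a single dose, either 5 mg/kg iv or 25 mg/kg by oral gavage. Vehicle was 5% DMSO, 40% PEG400 and saline. Orbital sinus blood (0.2 mL) was taken into heparinized tubes at 0 min to 24 h. Plasma was stored at -80 °C and assayed by LC-MS/MS, and PK parameters were then calculated.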

[4] = (§3) AUC (0 to infinity) in Sprague-Dawley rat at 5 mg/kg, iv by LC-MS/MS analysis; format: ADME, organism-based; set-up: dose 5 mg/kg, time infinity, route intravenous; conditions: Sprague-Dawley, in vivo; in short: as §2
[5] = Tmax in Sprague-Dawley rat at 25 mg/kg administered via oral gavage by LC-MS/MS analysis; format: ADME, organism-based; conditions: in vivo; in short: as §2
[6] = (§4) Apparent clearance in Sprague-Dawley rat at 5 mg/kg, iv by LC-MS/MS analysis; format: ADME, organism-based; conditions: Sprague-Dawley, in vivo, read-out: CL(app) (converted); in short: as §2
[7] = Cmax in Sprague-Dawley rat at 5 mg/kg, iv by LC-MS/MS analysis; format: ADME, organism-based; set-up: dose 5 mg/kg, route intravenous; conditions: in vivo; in short: as §2
[8] = Cmax in Sprague-Dawley rat at 25 mg/kg administered via oral gavage by LC-MS/MS analysis; format: ADME, organism-based; set-up: dose 25 mg/kg, route oral; conditions: in vivo; in short: as §2
[9] = Oral bioavailability in Sprague-Dawley rat at 25 mg/kg administered via gavage by LC-MS/MS analysis; format: ADME, organism-based; conditions: in vivo; in short: as §2
Rattus norvegicus [10] = test: as §3; format: ADME, organism-based; set-up: dose 5 mg/kg, time infinity, route intravenous; conditions: in vivo; in short: as §2
Rattus norvegicus [11] = test: as §4; format: ADME, organism-based; conditions: in vivo; in short: as §2

Chain of Epidermal growth factor receptor (Homo sapiens, UniProt P00533) (P00533 whole entry): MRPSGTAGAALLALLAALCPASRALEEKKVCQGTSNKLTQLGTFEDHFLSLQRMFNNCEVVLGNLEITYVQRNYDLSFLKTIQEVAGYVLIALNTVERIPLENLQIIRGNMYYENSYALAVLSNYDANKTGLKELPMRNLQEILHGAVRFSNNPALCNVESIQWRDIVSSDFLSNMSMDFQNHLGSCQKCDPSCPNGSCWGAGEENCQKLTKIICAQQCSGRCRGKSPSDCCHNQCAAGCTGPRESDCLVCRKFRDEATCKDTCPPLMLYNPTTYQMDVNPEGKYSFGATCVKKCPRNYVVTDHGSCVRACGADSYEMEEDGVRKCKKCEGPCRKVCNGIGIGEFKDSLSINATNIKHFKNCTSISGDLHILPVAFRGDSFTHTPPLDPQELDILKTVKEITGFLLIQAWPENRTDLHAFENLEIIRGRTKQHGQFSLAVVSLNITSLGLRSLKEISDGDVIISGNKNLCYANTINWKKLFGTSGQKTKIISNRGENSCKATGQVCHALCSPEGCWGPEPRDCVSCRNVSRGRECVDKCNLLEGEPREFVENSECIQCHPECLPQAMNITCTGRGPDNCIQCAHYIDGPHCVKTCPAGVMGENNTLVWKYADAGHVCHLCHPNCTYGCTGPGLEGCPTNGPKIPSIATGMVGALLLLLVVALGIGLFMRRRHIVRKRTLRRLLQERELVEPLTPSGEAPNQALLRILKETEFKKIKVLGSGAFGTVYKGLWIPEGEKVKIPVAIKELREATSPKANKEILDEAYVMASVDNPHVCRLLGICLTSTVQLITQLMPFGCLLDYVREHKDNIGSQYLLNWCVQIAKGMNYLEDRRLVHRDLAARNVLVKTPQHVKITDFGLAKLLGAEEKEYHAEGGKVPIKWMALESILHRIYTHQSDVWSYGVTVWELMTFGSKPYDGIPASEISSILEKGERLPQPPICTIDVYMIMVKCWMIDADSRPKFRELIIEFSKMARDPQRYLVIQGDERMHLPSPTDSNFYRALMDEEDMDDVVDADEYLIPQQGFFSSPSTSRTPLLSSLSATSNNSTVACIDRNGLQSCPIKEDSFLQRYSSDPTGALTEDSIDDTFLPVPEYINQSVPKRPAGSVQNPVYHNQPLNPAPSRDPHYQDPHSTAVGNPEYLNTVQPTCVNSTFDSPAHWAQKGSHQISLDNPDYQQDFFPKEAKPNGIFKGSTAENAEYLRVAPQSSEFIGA
Chain of Epidermal growth factor receptor (Homo sapiens, UniProt P00533, L858R/T790M) (P00533 25-1210 T790M/L858R limits assumed): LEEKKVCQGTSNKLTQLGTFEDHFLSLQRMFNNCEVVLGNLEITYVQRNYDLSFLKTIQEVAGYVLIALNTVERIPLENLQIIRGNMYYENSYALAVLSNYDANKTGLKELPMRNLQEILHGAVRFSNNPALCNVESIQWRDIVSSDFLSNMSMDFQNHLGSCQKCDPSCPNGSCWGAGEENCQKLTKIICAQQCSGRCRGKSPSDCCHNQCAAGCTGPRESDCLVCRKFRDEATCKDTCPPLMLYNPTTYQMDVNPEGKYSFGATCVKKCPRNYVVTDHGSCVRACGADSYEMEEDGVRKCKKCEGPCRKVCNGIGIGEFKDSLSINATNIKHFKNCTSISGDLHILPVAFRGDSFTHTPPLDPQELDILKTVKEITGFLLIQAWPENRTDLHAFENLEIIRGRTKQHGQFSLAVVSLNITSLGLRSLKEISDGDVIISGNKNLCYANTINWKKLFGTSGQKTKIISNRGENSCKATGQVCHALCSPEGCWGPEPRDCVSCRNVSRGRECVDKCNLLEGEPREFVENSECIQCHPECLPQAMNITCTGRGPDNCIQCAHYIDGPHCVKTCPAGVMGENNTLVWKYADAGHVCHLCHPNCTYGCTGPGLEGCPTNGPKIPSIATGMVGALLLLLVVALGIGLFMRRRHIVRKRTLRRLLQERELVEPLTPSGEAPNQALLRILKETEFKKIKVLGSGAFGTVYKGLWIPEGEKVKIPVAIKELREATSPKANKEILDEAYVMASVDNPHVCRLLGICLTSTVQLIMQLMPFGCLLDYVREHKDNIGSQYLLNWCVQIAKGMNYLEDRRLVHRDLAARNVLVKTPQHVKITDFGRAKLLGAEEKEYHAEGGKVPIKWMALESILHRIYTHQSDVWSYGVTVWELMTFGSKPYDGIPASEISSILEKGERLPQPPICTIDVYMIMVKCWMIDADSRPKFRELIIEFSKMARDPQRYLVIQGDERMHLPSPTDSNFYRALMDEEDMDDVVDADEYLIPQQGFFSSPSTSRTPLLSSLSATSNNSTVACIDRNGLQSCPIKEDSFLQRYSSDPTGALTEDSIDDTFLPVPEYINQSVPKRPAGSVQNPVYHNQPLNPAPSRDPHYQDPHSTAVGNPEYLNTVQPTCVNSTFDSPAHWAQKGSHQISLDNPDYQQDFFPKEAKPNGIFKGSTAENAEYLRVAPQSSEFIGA

Structure (SMILES)	IC50 [1]	IC50 (NCI-H1975)	IC50 (A-431)	IC50 [2]	also measured
C=CC(=O)Nc1cc(-n2c(=O)cc(C)c3cnc(Nc4ccc(N5CCN(C)C(C)C5)cc4OC)nc32)cc(C(F)(F)F)c1 (stereo not drawn)	66 nM	12 nM	1710 nM	1.6 nM	–
C=CC(=O)Nc1cc(-n2c(=O)cc(C)c3cnc(Nc4ccc(N5CC(C)N(C)C(C)C5)cc4OC)nc32)cc(C(F)(F)F)c1 (stereo not drawn)	97 nM	30 nM	1130 nM	3.3 nM	–
C=CC(=O)Nc1cccc(-n2c(=O)cc(C)c3cnc(Nc4ccc(N5CCN(C)CC5)cc4OC)nc32)c1.CS(=O)(=O)O	–	–	–	–	AUC(0-inf) [3]: 243 ng·h/mL; AUC(0-inf) [4]: 450 ng·h/mL; Tmax [5]: 1.56 h; clearance [6]: 190 mL/min/kg; Cmax [7]: 1370 ng/mL; Cmax [8]: 83.1 ng/mL; bioavailability [9]: 10.8%
C=CC(=O)Nc1cc(Cl)cc(-n2c(=O)cc(C)c3cnc(Nc4ccc(N5CCN(C)CC5)cc4OC)nc32)c1	33.1 nM	7 nM	1430 nM	0.6 nM	–
C=CC(=O)Nc1cc(-n2c(=O)cc(C)c3cnc(Nc4ccc(N5CCN(C)C(C)C5)cc4OC)nc32)cc(C(F)(F)F)c1.CS(=O)(=O)O (stereo not drawn)	–	–	–	–	AUC(0-inf) [3]: 111 ng·h/mL; AUC (Rattus norvegicus [10]): 398.48 ng·h/mL; Tmax [5]: 1.67 h; CL(app) (Rattus norvegicus [11]): 37.5 mL/min/kg; Cmax [7]: 259 ng/mL; Cmax [8]: 21.4 ng/mL; bioavailability [9]: 5.58%
C=CC(=O)N1CCC(n2c(=O)cc(C)c3cnc(Nc4ccc(N5CCN(C)CC5)cc4OC)nc32)CC1	> 1000 nM	2240 nM	> 10000 nM	> 1000 nM	–
C=CC(=O)Nc1cc(-n2c(=O)cc(C)c3cnc(Nc4ccc(N5CCN(C)CC5)cc4OC)nc32)cc(C(F)(F)F)c1.CS(=O)(=O)O	–	–	–	–	AUC(0-inf) [3]: 671 ng·h/mL; AUC(0-inf) [4]: 831 ng·h/mL; Tmax [5]: 2 h; clearance [6]: 102 mL/min/kg; Cmax [7]: 2460 ng/mL; Cmax [8]: 161 ng/mL; bioavailability [9]: 16.1%
C=CC(=O)Nc1cccc(-n2c(=O)cc(C)c3cnc(Nc4nc5c(s4)CN(C)CC5)nc32)c1	550 nM	8 nM	2700 nM	2.5 nM	–
C=CC(=O)Nc1cc(CC)cc(-n2c(=O)cc(C)c3cnc(Nc4ccc(N5CCN(C)CC5)cc4OC)nc32)c1	472 nM	142 nM	1050 nM	3.4 nM	–
C=CC(=O)Nc1cccc(Nc2nc(Nc3ccc(N4CCN(C(C)=O)CC4)cc3OC)ncc2C(F)(F)F)c1 [ROCILETINIB]	–	42 nM	1540 nM	–	–
C=CC(=O)Nc1cc(F)cc(-n2c(=O)cc(C)c3cnc(Nc4ccc(N5CCN(C)CC5)cc4OC)nc32)c1	26 nM	0.1 nM	817 nM	0.8 nM	–
C=CC(=O)Nc1cc(-n2c(=O)cc(C)c3cnc(Nc4ccc(N5CCN(C)CC5)cc4OC)nc32)cc(C(C)(C)C)c1	> 1000 nM	197 nM	660 nM	17.7 nM	–
C=CC(=O)N1CC[C@H](n2c(=O)cc(C)c3cnc(Nc4ccc(N5CCN(C)CC5)cc4OC)nc32)C1	–	762 nM	> 10000 nM	–	–
C=CC(=O)Nc1cc(-n2c(=O)cc(C)c3cnc(Nc4ccc(N5CCN(C)CC5)cc4OC)nc32)ccc1C	36.9 nM	81 nM	3620 nM	2.3 nM	–
C=CC(=O)Nc1cccc(-n2c(=O)cc(C)c3cnc(Nc4ccc(N5CCN(C)C(C)C5)cc4OC)nc32)c1.CS(=O)(=O)O (stereo not drawn)	–	–	–	–	AUC(0-inf) [3]: 526 ng·h/mL; AUC(0-inf) [4]: 433 ng·h/mL; Tmax [5]: 1.67 h; clearance [6]: 197 mL/min/kg; Cmax [7]: 1330 ng/mL; Cmax [8]: 155 ng/mL; bioavailability [9]: 24.3%
C=CC(=O)Nc1cccc(-n2c(=O)cc(C)c3cnc(Nc4cnn(C5CCN(C)CC5)c4)nc32)c1	166 nM	14 nM	3520 nM	1.8 nM	–
C=CC(=O)Nc1cccc(-n2c(=O)cc(C)c3cnc(Nc4ccc(N5CC(C)N(C)C(C)C5)cc4OC)nc32)c1 (stereo not drawn)	–	4 nM	1670 nM	–	–
C=CC(=O)Nc1cccc(-n2c(=O)cc(C)c3cnc(Nc4ccc(N5CCN(C)CC5)nc4)nc32)c1	46.8 nM	64 nM	2380 nM	1.4 nM	–
C=CC(=O)N1CC[C@@H](n2c(=O)cc(C)c3cnc(Nc4ccc(N5CCN(C)CC5)cc4OC)nc32)C1	–	5200 nM	> 10000 nM	–	–
C=CC(=O)Nc1cc(-n2c(=O)cc(C)c3cnc(Nc4ccc(N5CC(C)N(C)C(C)C5)cc4OC)nc32)cc(C(F)(F)F)c1.CS(=O)(=O)O (stereo not drawn)	–	–	–	–	AUC(0-inf) [3]: 89.7 ng·h/mL; AUC(0-inf) [4]: 410 ng·h/mL; Tmax [5]: 6 h; clearance [6]: 205 mL/min/kg; Cmax [7]: 592 ng/mL; Cmax [8]: 17.4 ng/mL; bioavailability [9]: 4.38%
C=CC(=O)Nc1cc(C(C)C)cc(-n2c(=O)cc(C)c3cnc(Nc4ccc(N5CCN(C)CC5)cc4OC)nc32)c1	24 nM	120 nM	1440 nM	2.4 nM	–
C=CC(=O)Nc1cccc(-n2c(=O)cc(C)c3cnc(Nc4ccc(N5CC(C)N(C)C(C)C5)cc4OC)nc32)c1.CS(=O)(=O)O (stereo not drawn)	–	–	–	–	AUC(0-inf) [3]: 613 ng·h/mL; AUC(0-inf) [4]: 622 ng·h/mL; Tmax [5]: 4 h; clearance [6]: 135 mL/min/kg; Cmax [7]: 772 ng/mL; Cmax [8]: 64.4 ng/mL; bioavailability [9]: 13.3%
C=CC(=O)Nc1cc(Br)cc(-n2c(=O)cc(C)c3cnc(Nc4ccc(N5CCN(C)CC5)cc4OC)nc32)c1	57 nM	4 nM	1150 nM	1.8 nM	–
C=CC(=O)Nc1cccc(-n2c(=O)cc(C)c3cnc(Nc4ccc(N5CCN(C)CC5)cc4OC)nc32)c1	330 nM	2 nM	1400 nM	–	–
C=CC(=O)Nc1cccc(-n2c(=O)cc(C)c3cnc(Nc4cnn(CCN(C)C)c4)nc32)c1	445 nM	289 nM	4000 nM	4.2 nM	–
C=CC(=O)N1CCC(Cn2c(=O)cc(C)c3cnc(Nc4ccc(N5CCN(C)CC5)cc4OC)nc32)C1 (racemic)	> 1000 nM	305 nM	> 10000 nM	63.8 nM	–
C=CC(=O)Nc1cccc(-n2c(=O)cc(C)c3cnc(Nc4ccc(N5CCN(C)C(C)C5)cc4OC)nc32)c1 (stereo not drawn)	169 nM	18 nM	706 nM	1.2 nM	–
C=CC(=O)Nc1cc(C)cc(-n2c(=O)cc(C)c3cnc(Nc4ccc(N5CCN(C)CC5)cc4OC)nc32)c1	208 nM	6 nM	3250 nM	1.8 nM	–
